The nature of this series: Toxicity liver stage against HepG2, at 10uM. The following applies: human, HepG2-A16-CD81EGFP cells; read-out: INHIBITION
Also noted: test concentration 10 uM, cell line HepG2-A16-CD81EGFP. It counts as cell-based. The essentials:
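Uninfected HepG2-A16-CD81EGFP cells, 3 × 10^3 per well, 1536-well, plated on prespotted compound at 10 μM final, parasite-free screening media added to match infected plates; puromycin 10 μM positive, DMSO 0.5% negative; run in parallel with 48 h PbLuc assay at 37 °C, 5% CO2; viability by CellTiter-Glo luminescence, normalized to controls.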

Molecules are shown by their SMILES.

As for `O=C(NCc1ccccn1)Nc1cc(C(F)(F)F)c[nH]c1=O`, the cytotoxicity at 10 µM was -2.87%.

`CCc1nnc(CN(CC)C(=O)C2CCC(=O)N(C3CCCC3)C2)o1` (configuration not stated): the cytotoxicity at 10 µM was 2.01%.

As to `Cc1ccccc1C1(CN)CCCCC1`, the cytotoxicity at 10 µM was found to be 2.29%.

For the compound `Cc1ccc(-c2cc(CNC(=O)N3CCC(O)CC3)on2)cc1`, the cytotoxicity at 10 µM is -4.62%.

As to `CN1CC2(CCCCN2C(=O)c2ccsc2)CC1=O` (configuration not stated), the cytotoxicity at 10 µM was 2.73%.

As for `O=C(CC1CCCC1)Nc1ccc(-n2cc(Br)cn2)nc1`, the cytotoxicity at 10 µM is -51.2%.

In the case of `O=C(CNC1(CCO)CCOCC1)Nc1ccc(F)cc1F`, the cytotoxicity at 10 µM was -41.6%.

`Cc1csc(N2CCN(CC(=O)Nc3ccncc3)CC2C)n1` (configuration not stated): the cytotoxicity at 10 µM came out at 29.3%.

In the case of `O=C(C1CC=CC1)N1CCC2(CC1)CNCCO2`, the cytotoxicity at 10 µM came to 1.46%.

Consider `CC(O)c1cn(C2CCN(C(=O)C3(C)CCN(C)CC3)CC2)nn1` (configuration not stated), for which the cytotoxicity at 10 µM was -0.293%.

With `Cc1nc2c(c(C)c1CC(=O)NC(C)c1ccccc1)c(=O)[nH]n2C` (configuration not stated), the cytotoxicity at 10 µM is -3.44%.

For `CCn1cc(CNCC(c2ccc(C)s2)N2CCOCC2)cn1` (configuration not stated), the cytotoxicity at 10 µM is -8.65%.

Take `O=C(CN1CCOC(Cn2cccn2)C1)Nc1nccs1` (configuration not stated): the cytotoxicity at 10 µM amounted to 3.64%.

For the compound `COc1ccc(CN2C[C@H]3CC[C@@H](C2)N(Cc2snnc2C)C3)cc1`, the cytotoxicity at 10 µM was -21.7%.

As to `c1ccc(-c2nc(CCNCc3ccncc3)co2)cc1`, the cytotoxicity at 10 µM amounted to 6.07%.

With `Cc1ccc(-n2ncc(C(=O)NCC3CCS(=O)(=O)C3)c2C)cc1` (configuration not stated), the cytotoxicity at 10 µM was -9.01%.

On to `Cc1cnc(C(=O)N2CCc3ncnc(-c4cnn(C)c4)c3CC2)cn1`, for which the cytotoxicity at 10 µM was 0.588%.

As for `COCCCC1(CO)CCCN(CCc2ccccn2)C1` (configuration not stated), the cytotoxicity at 10 µM is 7.42%.

For `Cc1cc2nc(-c3cn(C4CCNCC4)nn3)[nH]c2cc1C`, the cytotoxicity at 10 µM is -8.1%.

With `O=C(NCc1cccs1)c1[nH]nc2c1CS(=O)(=O)CC2`, the cytotoxicity at 10 µM came out at 1.41%.

In the case of `CC[C@H](C)[C@H](N)C(=O)Nc1nc(-c2cnc(N(C)C)nc2)cs1`, the cytotoxicity at 10 µM is -9.44%.

`O=S(=O)(CCO)Cc1ccc(OC(F)F)cc1`: the cytotoxicity at 10 µM was -2.88%.

In the case of `N#Cc1cccnc1OC1CCN(S(=O)(=O)c2c(F)cccc2F)CC1`, the cytotoxicity at 10 µM was 5.45%.

With `COC(=O)c1ccc(N2CCN(C(=O)c3ccn(C)c(=O)c3)CC2)cc1`, the cytotoxicity at 10 µM is 2.7%.

As to `CC(C)Sc1nnnn1C1CCCC1`, the cytotoxicity at 10 µM is -8.61%.

As to `CCN1CCOCC2(CCCN(C(=O)c3cnccn3)C2)C1` (configuration not stated), the cytotoxicity at 10 µM came to 6.21%.

In the case of `COc1cc(C(=O)N(Cc2cccs2)C2CC2)cc2c1OCCO2`, the cytotoxicity at 10 µM was found to be 8.45%.

In the case of `CC(=O)N1CC[C@@]2(O)CCCC[C@H]2[C@@H]1c1ccccc1`, the cytotoxicity at 10 µM came out at 2.41%.

On to `CN(C)C(=O)CN1CCCC(CCCc2ccccn2)(C(N)=O)C1` (configuration not stated), for which the cytotoxicity at 10 µM is -23.2%.

As for `CN(C)C(CNC(=O)c1nc(N2CCOCC2)ncc1Cl)c1cccs1` (configuration not stated), the cytotoxicity at 10 µM was found to be 8.26%.

Regarding `N#Cc1ccccc1CN1CCC(c2nccn2CC(N)=O)CC1`, the cytotoxicity at 10 µM was -8.61%.

As to `Cn1ccc2ccnc(CC3CN(C(=O)C4CCC(F)(F)CC4)C3)c21`, the cytotoxicity at 10 µM is -2.78%.

`COCC(=O)N1CCn2c(COc3cccnc3)cnc2C1C` (configuration not stated): the cytotoxicity at 10 µM is 2.14%.

`OCCOCCNCC1(c2ccc(F)cc2)CCOC1` (configuration not stated): the cytotoxicity at 10 µM was -147%.

In the case of `Cc1cnc(C(=O)N2C[C@H]3CCCC(OCc4cccnc4)[C@H]3C2)cn1` (some centres not stated), the cytotoxicity at 10 µM was determined as 3.51%.

As for `CCc1nc(NC2CCN(CC(=O)NC3CC3)CC2)c2cnn(C)c2n1`, the cytotoxicity at 10 µM worked out at 4.99%.

As for `Cc1nn(C)c(N(C)C)c1CNCc1ccc(N(C)C)nc1`, the cytotoxicity at 10 µM is -1.24%.

`Cc1noc(C)c1-c1cncc(C2CCCN2Cc2c[nH]cn2)n1` (configuration not stated): the cytotoxicity at 10 µM was -12.4%.

In the case of `COc1ccccc1C(=O)N1CCN(C(=O)CCCc2cn[nH]c2)CC1`, the cytotoxicity at 10 µM is 2.68%.

As to `O=C(N[C@@H]1CN(c2ncccn2)[C@@H]2CCCO[C@@H]21)c1cnccn1`, the cytotoxicity at 10 µM is -4.8%.

For `CC(O)CN1CCN(C(=O)c2ccc(N3CCCC3)nn2)CC1` (configuration not stated), the cytotoxicity at 10 µM was -17.3%.

Consider `O=C1COc2cc(C(=O)N3CCCC(n4cccn4)C3)ccc2N1` (configuration not stated), for which the cytotoxicity at 10 µM was -22.6%.

Consider `CC(C)(C#N)CCCS(=O)(=O)c1nccn1-c1cccc(F)c1`, for which the cytotoxicity at 10 µM is -1.12%.

Take `Cc1cn2c(n1)CCC(NC(=O)c1c[nH]c(C)n1)C2` (configuration not stated): the cytotoxicity at 10 µM is -0.361%.

Consider `CCc1nnc(CN2CCOC(Cn3cc(C)cn3)C2)o1` (configuration not stated), for which the cytotoxicity at 10 µM was -6.59%.

Consider `Cc1cccc(-c2noc([C@@H]3Cc4nc[nH]c4CN3)n2)c1`, for which the cytotoxicity at 10 µM was 0.442%.

`CC(C)CCNC(=O)NC(C)c1nncn1C` (configuration not stated): the cytotoxicity at 10 µM was -9.9%.

With `CCN(CC)C(=O)C1CCC(=O)N(CCc2cccc(F)c2)C1` (configuration not stated), the cytotoxicity at 10 µM is -4.92%.

In the case of `CC(C)NC(=O)c1ccn(COc2c(Cl)cccc2Cl)n1`, the cytotoxicity at 10 µM was 7.44%.

For the compound `CC(C)n1nc(CN2CCOCC2)c2c1CN(Cc1ccsc1)C2`, the cytotoxicity at 10 µM is -132%.

Turning to `CC(C)n1nc2c(cc1=O)CN(Cc1nc(-c3ccoc3)no1)CC2`, the cytotoxicity at 10 µM was 10.2%.

For the compound `O=C(NCCc1c[nH]cn1)c1n[nH]c2c1CCC2`, the cytotoxicity at 10 µM came to 1.67%.

Turning to `CNS(=O)(=O)c1cccc(C(C)NCc2ccco2)c1` (configuration not stated), the cytotoxicity at 10 µM came to 4.61%.

Consider `COc1ccc2cccc(CC(=O)NCCc3n[nH]c(=O)[nH]3)c2c1`, for which the cytotoxicity at 10 µM was -3.59%.

As to `Cn1cc([C@@H]2CN(S(=O)(=O)c3cccs3)C[C@H]2N)c2ccncc21`, the cytotoxicity at 10 µM was 1.44%.

In the case of `CC(C(=O)Nc1ccccc1Sc1ccccc1)S(C)(=O)=O` (configuration not stated), the cytotoxicity at 10 µM was -1.7%.

With `CC(Cn1cccn1)NCc1nc(-c2ccccc2Cl)no1` (configuration not stated), the cytotoxicity at 10 µM is -3.56%.

With `Cc1nc2c(c(=O)n1C)CN(C(=O)C1CCCN(C(N)=O)C1)C2` (configuration not stated), the cytotoxicity at 10 µM is -2.38%.

In the case of `CC(C)n1ccc(C(=O)N2CCCC(n3cncn3)C2)n1` (configuration not stated), the cytotoxicity at 10 µM was -0.312%.

`Nc1cc2c(nn1)CCN(C(=O)Cc1ccc3c(c1)CCCC3)C2`: the cytotoxicity at 10 µM stood at 0.696%.

For `NC(=O)CCC1CCCN(c2ncnc3c2Cc2ccccc2OC3)C1` (configuration not stated), the cytotoxicity at 10 µM turned out to be 0.721%.

Turning to `O=C(CC(SC1CCCCC1)C(=O)O)c1ccc(Cl)cc1` (configuration not stated), the cytotoxicity at 10 µM was 3.16%.

In the case of `Cc1cc(C(=O)N(C)C)nc(C2(C)CCCN2c2ccnc(C)n2)n1` (configuration not stated), the cytotoxicity at 10 µM was -7.49%.

As to `OCCN(Cc1ccno1)Cc1cc(Br)ccc1F`, the cytotoxicity at 10 µM came to 6%.

In the case of `Cn1cc(CN2C[C@@H]3OCCN(c4ncccn4)[C@@H]3C2)cn1`, the cytotoxicity at 10 µM was -75.1%.

For the compound `O=C(C1CC1)N1CCC2(CC1)CNCc1ccccc12`, the cytotoxicity at 10 µM was determined as 1.79%.

Turning to `Cn1cccc1C(=O)NCc1cn2c(n1)CN(Cc1cccnc1)CC2`, the cytotoxicity at 10 µM is -113%.

Regarding `CN(C)C(C)(C)CNCc1c[nH]nc1-c1cc2ccccc2o1`, the cytotoxicity at 10 µM was -3.6%.

With `c1cnnc(N2CCCC2CNCc2cnc(N3CCCC3)nc2)c1` (configuration not stated), the cytotoxicity at 10 µM worked out at 7.96%.

With `CN(CCc1ccncc1)c1cnn(C)c(=O)c1Br`, the cytotoxicity at 10 µM is -5.44%.

In the case of `COC(=O)c1ccc(C(=O)N2CCc3c(ncn3C3CC3)C2)cc1`, the cytotoxicity at 10 µM was -3.34%.

Regarding `CCOc1ccc(CNCCCn2ccnc2)cc1Cl`, the cytotoxicity at 10 µM was -9.51%.

Values taken from ChEMBL document CHEMBL4513216, “Probing the Open Global Health Chemical Diversity Library for Multistage-Active Starting Points for Next-Generation Antimalarials” (ACS Infect Dis, 2020).
